The source made the active and inactive calls. The rule behind the calls is not given here.
What was measured:
[1] = tested on: U-87 MG; experiment: Induction of intracellular Ca2+ level in human U87MG cells at 1 to 100 uM by Fura-2 AM dye-based assay relative to trifluoperazine; assay type: functional, U-87MG ATCC
How it was run: (§1)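 U87MG cells or neural stem cells (NSCs) were loaded with 5 μM Fura-2 AM plus 1 μM pluronic acid for 40 min at room temperature. Recording was in HEPES-buffered saline at pH 7.3 with 2 mM CaCl₂. Compounds were applied by bath at 1, 3, 10, 30 or 100 μM. Emission at 510 nm was imaged under 340/380 nm excitation, and the ratio was calculated. Peak amplitude was taken relative to the 0–50 s baseline. Dose–response curves gave EC₅₀ and efficacy.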

[2] = tested on: U-87 MG; experiment: Induction of intracellular Ca2+ level in human U87MG cells at 100 uM by Fura-2 AM dye-based assay relative to trifluoperazine; assay type: functional, cell-based; conditions: U-87MG ATCC; how it was run: as §1
[3] = tested on: U-87 MG; experiment: Induction of intracellular Ca2+ level in human U87MG cells by Fura-2 AM dye-based assay; assay type: functional, cell-based, U-87MG ATCC; how it was run: as §1
[4] = tested on: NSC; experiment: Induction of intracellular Ca2+ level in human NSC cells at 100 uM by Fura-2 AM dye-based assay; assay type: cell-based; how it was run: as §1
[5] = tested on: U-87 MG; experiment: Cytotoxicity against human U87MG cells assessed as reduction in cell viability after 24 hrs by MTT assay; assay type: functional, cell-based, U-87MG ATCC
How it was run: (§2)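 Cells were grown in DMEM with 10% FBS and penicillin/streptomycin at 37 °C and 5% CO₂, and used up to passage 20. They were seeded at 1.5 × 10³ cells/well, allowed to attach for 24 h, then treated with vehicle or compound diluted in complete medium for 24 h. MTT reagent was added for 2 h. Viability is expressed relative to cell numbers at initial time. n = 16; one-way ANOVA.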

[6] = Cytotoxicity against human GBL28 cells assessed as reduction in cell viability after 24 hrs by MTT assay; assay type: functional, cell-based; how it was run: as §2
[7] = tested on: NSC; experiment: Cytotoxicity against human NSC cells assessed as reduction in cell viability after 24 hrs by MTT assay; assay type: cell-based; how it was run: as §2
[8] = tested on: U-87 MG; experiment: Cytotoxicity against human U87MG cells assessed as reduction in cell viability at 1 to 20 uM after 24 hrs by MTT assay relative to control; assay type: functional, U-87MG ATCC; how it was run: as §2
[9] = Cytotoxicity against human GBL28 cells assessed as reduction in cell viability at 1 to 20 uM after 24 hrs by MTT assay relative to control; assay type: functional; how it was run: as §2
[10] = tested on: NSC; experiment: Cytotoxicity against human NSC cells assessed as reduction in cell viability at 1 to 20 uM after 24 hrs by MTT assay relative to control; assay type: cell-based; how it was run: as §2
[11] = tested on: U-87 MG; experiment: Potency index, ratio of trifluoperazine IC50 to test compound IC50 for human U87MG cells; assay type: functional, U-87MG ATCC
[12] = Potency index, ratio of trifluoperazine IC50 to test compound IC50 for human GBL28 cells; assay type: functional
[13] = tested on: NSC; experiment: Induction of intracellular Ca2+ level in human NSC cells at 1 to 100 uM by Fura-2 AM dye-based assay relative to control; assay type: cell-based; conditions: read-out: Efficacy; how it was run: as §1
[14] = Selectivity ratio of efficacy for induction of intracellular Ca2+ level in human U87MG cells at 1 to 100 uM to efficacy for induction of intracellular Ca2+ level in human NSC cells at 1 to 100 uM; assay type: functional
[15] = tested on: U-87 MG; experiment: Antitumor activity against human U87MG cells xenografted in BALB/c mouse assessed as reduction in tumor size at 5 mg/kg/day, ip administered for 21 days with 24 hrs resting period followed by treatment discontinuation till day 39 by hematoxylin and eosin staining based confocal microscopic analysis relative to control; assay type: functional, U-87MG ATCC; set-up: scale not given: the % may be the effect or the level left
How it was run: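 Athymic BALB/c nu/nu mice given intracranial U87MG cells (2.5 × 10⁵ cells in 5 μL) into the left frontal lobe (2 mm lateral from bregma, 0.5 mm anterior, 3.5 mm deep). Treatment began on day 3: 5 mg/kg/day i.p., or 0.9% saline for controls (n = 10 each). Dosing ran 21 days, then stopped until day 39. Brains were fixed in 4% PFA, paraffin-embedded, cut at 5 μm and H&E-stained. Tumor volume = [major axis × (minor axis)²]/2.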

[16] = tested on: U-87 MG; experiment: Antitumor activity against human U87MG cells xenografted in BALB/c mouse assessed as increase in mouse survival at 5 mg/kg, ip administered for 21 days with 24 hrs resting period followed by treatment discontinuation and measured on day 39; assay type: functional, U-87MG ATCC
How it was run: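 Orthotopic model in athymic BALB/c nu/nu mice: U87MG cells (2.5 × 10⁵ in 5 μL) injected into the left frontal lobe (2 mm lateral to bregma, 0.5 mm anterior, 3.5 mm deep). From day 3, drug was given i.p. at 5 mg/kg/day or 0.9% saline to controls (n = 10 each) for 21 days. Mice were monitored daily and sacrificed when moribund; survival curves were compared by log-rank test.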

[17] = tested on: Mus musculus; experiment: Toxicity in BALB/c mouse xenografted with human U87MG cells assessed as effect on behavioral changes at 5 mg/kg/day, ip administered for 21 days with 24 hrs resting period followed by treatment discontinuation till day 39; assay type: organism-based; conditions: in vivo
How it was run: (§3)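 Same U87MG orthotopic xenograft mice: 5 mg/kg/day i.p. from day 3 for 21 days, or saline (n = 10 each), with dosing stopped until day 39. Mice were checked daily for general appearance, behavioral changes and neurologic deficits, including parkinsonism and extrapyramidal signs.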

[18] = tested on: Mus musculus; experiment: Toxicity in BALB/c mouse xenografted with human U87MG cells assessed as induction of neurologic deficits at 5 mg/kg/day, ip administered for 21 days with 24 hrs resting period followed by treatment discontinuation till day 39; assay type: organism-based; conditions: in vivo; how it was run: as §3
[19] = tested on: U-87 MG; experiment: Induction of intracellular Ca2+ level in human U87MG cells at 1 to 100 uM by Fura-2 AM dye-based assay relative to control; assay type: functional, U-87MG ATCC; how it was run: as §1
[20] = tested on: Mus musculus; experiment: Toxicity in BALB/c mouse xenografted with human U87MG cells assessed as effect on general appearance at 5 mg/kg/day, ip administered for 21 days with 24 hrs resting period followed by treatment discontinuation till day 39; assay type: organism-based; conditions: in vivo; how it was run: as §3

`CC1CCN(CCCN2c3ccccc3Sc3ccc(Cl)cc32)CC1` showed an Activity [1] of 88%.

Work on `FC(F)(F)c1ccc2c(c1)N(CCCN1CCC(N3CCCC3)CC1)c1ccccc1S2` yielded an Activity [1] of 72%.

In the case of `Clc1ccc2c(c1)N(CCCCN1CCC(N3CCCC3)CC1)c1ccccc1S2`, the Activity [1] is reported as 101%.

In the case of `CN1CCCN(CCCCN2c3ccccc3Sc3ccc(C(F)(F)F)cc32)CC1`, the Activity [1] is reported as 107%.

For `CC1CCN(CCCN2c3ccccc3Sc3ccc(C(F)(F)F)cc32)CC1`, the Activity [1] was 83%.

With `FC(F)(F)c1ccc2c(c1)N(CCCCN1CCC(N3CCCCC3)CC1)c1ccccc1S2` the Activity [1] was 123%, the Activity [2] was “Active” and the EC50 [3] was 6.7 µM. The Activity [4] was “Non-Toxic”, the IC50 [5] was 2.2 µM and the IC50 [6] was 2.1 µM. For the same compound, the IC50 [7] was 3.1 µM, the Efficacy [8] was 82% and the Efficacy [9] was 85%. The Efficacy [10] was 43%, the “Ratio IC50” value [11] was 4 - 5 and the “Ratio IC50” value [12] was 4 - 5.

Compound `FC(F)(F)c1ccc2c(c1)N(CCCN1CCNCC1)c1ccccc1S2` has an Activity [1] of 108%.

Work on `CC1CCN(CCCCN2c3ccccc3Sc3ccc(F)cc32)CC1` yielded an Activity [1] of 110%.

With `FC(F)(F)c1ccc2c(c1)N(CCCCN1CCC(N3CCCC3)CC1)c1ccccc1S2` the Activity [1] was 134%, the Activity [2] was “Active” and the EC50 [3] was 6.2 µM. The Emax [13] was 50%, the Activity [4] was “Non-Toxic” and the Ratio [14] was 2. It also gave an IC50 [5] of 2.3 µM, an IC50 [6] of 2.2 µM and an IC50 [7] of 3.2 µM. It also gave an Efficacy [8] of 82%, an Efficacy [9] of 85% and an Efficacy [10] of 45%. The “Ratio IC50” value [11] was 4 - 5, the “Ratio IC50” value [12] was 4 - 5 and the Activity [15] was 88%. The Survival [16] was 6 days, the Activity [17] was “Non-Toxic” and the Activity [18] was “Non-Toxic”. For the same compound, the Efficacy [19] was 100% and the Activity [20] was “Non-Toxic”.

In the case of `CN1CCN(CCCN2c3ccccc3Sc3ccc(C(F)(F)F)cc32)CC1` [TRIFLUOPERAZINE], the EC50 [3] is reported as 13.5 µM, the Activity [4] is reported as “Non-Toxic” and the IC50 [5] is reported as 9.9 µM. It also gave an IC50 [6] of 10.2 µM, an IC50 [7] of 10.1 µM and an Efficacy [8] of 82%. For the same compound, the Efficacy [9] was 85%, the Efficacy [10] was 21% and the Efficacy [19] was 79%.

For `FC(F)(F)c1ccc2c(c1)N(CCCCN1CCC(N3CCOCC3)CC1)c1ccccc1S2`, the Activity [1] was 120%, the Activity [2] was “Active” and the EC50 [3] was 19.9 µM. The Activity [4] was “Non-Toxic”, the IC50 [5] was 7.1 µM and the IC50 [6] was 6.5 µM. It also gave an IC50 [7] of 5.6 µM, an Efficacy [8] of 82% and an Efficacy [9] of 85%. For the same compound, the Efficacy [10] was 21%.

`CSc1ccc2c(c1)N(CCCN1CCC(C)CC1)c1ccccc1S2` gave an Activity [1] of 76%.

For `FC(F)(F)c1ccc2c(c1)N(CCCCN1CCN(c3ccccc3)CC1)c1ccccc1S2`, the Activity [1] was 94%.

`CSc1ccc2c(c1)N(CCCCN1CCC(C)CC1)c1ccccc1S2` showed an Activity [1] of 72%.

Compound `CC1CCN(CCCCN2c3ccccc3Sc3ccc(C(F)(F)F)cc32)CC1` has an Activity [1] of 93%.

From ChEMBL document CHEMBL4229388, “Repositioning of the antipsychotic trifluoperazine: Synthesis, biological evaluation and in silico study of trifluoperazine analogs as anti-glioblastoma agents” (Eur J Med Chem, 2018)
